In the library only some 4% were active in any assay of this set; here they are far more common.
SENP1 FRET inh: blocks the human SENP1 SUMO protease catalytic domain. Q9P0U3. recombinant SENP1 catalytic domain, CyPet-SUMO1-YPet FRET cleavage. inhibition, % at 10 µM. 360,000 tested, 0.21% active. AID 624204;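 active = inhibition at least 30% at 10 µM, raw YFP signal under a set limit, fluorescence ratio 0.5 to 1.5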;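 also: 0% = enzyme with DMSO and 100% = no enzyme wells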
Target sequence (Q9P0U3 419-644 limits assumed): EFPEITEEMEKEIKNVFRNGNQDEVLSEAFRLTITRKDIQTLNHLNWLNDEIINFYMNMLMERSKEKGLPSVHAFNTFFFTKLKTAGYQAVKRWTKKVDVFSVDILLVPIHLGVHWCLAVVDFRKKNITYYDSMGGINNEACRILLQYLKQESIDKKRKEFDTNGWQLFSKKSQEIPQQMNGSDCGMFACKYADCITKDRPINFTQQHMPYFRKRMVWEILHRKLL
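Test system: human SENP1 catalytic domain; medium: Tris pH 8 buffer plus EDTA, NaCl, BME, BSA, NP40, catalase; incubation: 50 min reaction at room temperature; technique: FRET, CFP and YFP emission; controls: no-enzyme low control and enzyme-plus-DMSO high control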
GRIN3A LBD mod: NR3A (human) ligand-binding domain modulation. NR3A LBD differential scanning fluorimetry, Tm shift; 0% = protein alone, 100% = glycine-bound protein. Tm shift relative to glycine control, % at 25 µM. 340,000 tested, 2.5% active. AID 1259313;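 active = melting temperature shift of at least 10% of the positive control shift, at one fixed dose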
hiPSC survival: increases survival of single human iPS cells; AID 602274; hiPSC single-cell survival, ATPlite luminescence; 100% = ROCK inhibitor wells, 0% = DMSO; 360,000 tested, 0.044% active; survival enhancement, % at 20 µM; in the data active = survival enhancement above about 18%;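 also: cells exposed to compounds for 16 hours before the ATP read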
FAS-TE inh: inhibitors of human fatty acid synthase thioesterase domain; AID 602261; inhibition, % at 15 µM; recombinant FAS-TE, OMFH fluorogenic substrate, fluorescence endpoint; 360,000 tested, 0.67% active;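 active = compounds whose normalised, plate-corrected inhibition of enzyme fluorescence in the single-dose primary screen is 50% or more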;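 also: 0% = DMSO with enzyme and 100% = substrate without enzyme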
Cardio protect: myocardial damage modulation in H9c2 cells | protection from H2O2 cell death, % at 20 µM | 360,000 tested, 0.63% active | H9c2 cardiomyocytes, H2O2 injury protection, ATPLite, 2 h;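 active = compounds giving at least 50% protection of heart cells from peroxide-induced death in the single-dose screen, raw or plate-pattern-corrected value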;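 also: 0% = DMSO wells with peroxide and 100% = DMSO wells without peroxide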
Arr AP2 block: human beta-arrestin and AP2 interaction inhibition; FITC-arrestin peptide / GST-AP2 beads, flow cytometry; AP2 beta2 appendage carries R879A mutation; AID 504490; inhibition, % at 10 µM; 340,000 tested, 0.31% active;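 active = inhibition above a set limit, near 3 SD of compounds lacking own fluorescence, cut at about 54% in these data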;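 also: plate controls were DMSO wells for no effect and 5 µM unlabelled arrestin peptide for full effect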
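system = GST-tagged AP2 beta2-adaptin appendage (R879A) on 4 µm glutathione beads | reagent = FITC-labelled arrestin peptide probe, 50 nM final | schedule = compound with beads 12 min RT, then probe 1 h RT | signal = HyperCyt-sampled flow cytometry, FL1 channel, ex 488/em 535 nm | read-out = percent response from loss of bead-bound FITC fluorescence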
The depositor's hits bear a star; nt = no result given.

SMILES | SENP1 FRET inh | GRIN3A LBD mod | hiPSC survival | FAS-TE inh | Cardio protect | Arr AP2 block
CCc1nc2ccc(C(=O)NCCNC(C)=O)cn2c1N(C)CCCc1ccccc1 | -3 | nt | -2 | -4 | 4 | nt
CC(C)C[C@H]1CN(CCCC[C@@H]2CNC(=O)C(=O)N2Cc2ccccc2)C(=O)C(=O)N1CCC1CCCCC1 | 1 | nt | 1 | -2 | nt | nt
CCCNC(=O)OC1CC2CC1[C@H]1CCCCN1C2=O (some centres not stated) | 0 | nt | -1 | -9 | nt | nt
Cc1cc([N+](=O)[O-])nn1CCCC(=O)Nc1sc2c(c1C(N)=O)CCCC2 | 1 | 17* | -1 | -2 | 16 | 27
O=C(NC1CCCCC1)C(c1ccc(-c2ccccc2)cc1)n1c(=O)c(-c2ccco2)nc2ccccc21 (configuration not stated) | -34 | nt | nt | nt | nt | nt
O=c1cc(CN(Cc2ccccc2)Cc2ccccc2)c2ccccc2o1 | 1 | nt | -2 | 22 | -6 | nt
Cc1ccc(S(=O)(=O)CCC(=O)Nc2nc(-c3ccccn3)cs2)cc1 | -2 | -1 | 2 | 0 | 20 | -12
CCN(CC)CCN(Cc1cc2cc(C)cc(C)c2[nH]c1=O)C(=S)NCc1ccco1 | -8 | 0 | -2 | -3 | 2 | 3
Cc1cccc(NC(=O)CCN2C(=O)c3cccc([N+](=O)[O-])c3C2=O)c1 | -3 | -2 | 0 | 3 | 5 | -2
O=C(c1ccc(N2CCCC2)c([N+](=O)[O-])c1)N1CCN(S(=O)(=O)c2ccccc2)CC1 | 0 | 2 | 0 | 7 | -6 | 35
Cc1ccc(-c2cc(N)n(-c3ccccc3)n2)cc1 | 3 | 26* | -4 | 1 | -17 | 24
COc1cc(/C=N/Nc2nc(C)nc3c2cnn3-c2ccccc2)ccc1O | -39 | 13* | -1 | 9 | 37 | 5
O=C(CSCc1ccccc1)Nc1cccc(C(=O)Nc2ccccc2C(=O)O)c1 | 1 | 5 | 1 | 0 | 0 | 7
COc1ccc(C(C)(NC(C)=O)c2nc(-c3ccccc3OC)cs2)cc1 (configuration not stated) | 0 | nt | 0 | -1 | 0 | nt
c1ccc2c(c1)C1=NCCN1c1ccccc1-2 | 0 | nt | -4 | -7 | 6 | nt
CC(C)(Oc1ccc(Br)cc1Cl)C(=O)Nc1ccon1 | 0 | 13* | 0 | 4 | 0 | -1
CC(Oc1cccc(Br)c1)C(=O)NNC(=O)c1ccccn1 (configuration not stated) | 2 | 2 | -2 | -6 | 79* | -13
O=C(Nc1ccccc1)Nc1nnc(SCc2ccc(Cl)cc2)s1 | 2 | 35* | 3 | 0 | -24 | -4
COc1cccc(-c2nnc(NC(=O)c3ccc(S(=O)(=O)N4CC(C)OC(C)C4)cc3)o2)c1 (configuration not stated) | 1 | -9 | 0 | 5 | 56* | 30
CC(C)(C)NC(=O)COC(=O)c1c2c(nc3ccccc13)CCC2 | 3 | -3 | 0 | -2 | 50* | -3
CCOc1ccc(/C=N/NC(=O)CC(=O)Nc2ccc(Cl)c(Cl)c2)cc1 | 1 | 20* | 2 | 0 | -6 | -9
CCc1ccc(NC(=O)c2ccc(OC)c([N+](=O)[O-])c2)cc1 | 1 | 12* | 2 | 24 | -3 | -4
Cc1ccc(S(=O)(=O)c2c(N)n(NC(=O)c3ccccc3C)c3nc4ccccc4nc23)cc1 | -62 | 11* | 9 | 9 | -4 | -1
O=C(Cc1ccc([N+](=O)[O-])cc1)Nc1ccc2c(c1)CCC2 | 3 | -4 | 0 | 17 | -5 | -5
CCOC(=O)C1C(C(=O)OCC)C2C(=O)C3C(C(=O)OCC)C(C(=O)OCC)C3C(=O)C12 (configuration not stated) | 1 | nt | -1 | -4 | 5 | nt
SMILES | SENP1 FRET inh | GRIN3A LBD mod | hiPSC survival | FAS-TE inh | Cardio protect | Arr AP2 block
COc1cc2c(cc1OC)-c1cc(Nc3ccc(F)cc3)nc(=O)n1CC2 | -10 | 10* | 0 | 2 | 8 | 11
CC(NC(=O)c1ccc(Cl)c(Cl)c1)c1ccc(-c2ccccc2)cc1 (configuration not stated) | 2 | 16* | 0 | 27 | -10 | 2
O=c1ccc2c(ccc3ncccc32)o1 | 0 | nt | 0 | -8 | 0 | nt
O=C(Nc1ccc2nc(-c3ccc(Br)o3)[nH]c2c1)c1cccs1 | -21 | 21* | -1 | 4 | 21 | 12
O=C(Nc1ccc2nc(-c3ccc(Br)o3)[nH]c2c1)c1ccco1 | -12 | 10* | -3 | -1 | 34 | 33
COc1ccc2[nH]cc(/C=N/NS(=O)(=O)c3ccc(C)cc3)c2c1 | 0 | 25* | 0 | 6 | -20 | 8
O=C(CC(Nc1ccccc1)C(=O)O)c1ccccc1 (configuration not stated) | -13 | 36* | -5 | -9 | -13 | 9
COc1ccc(OCCn2nnc(-c3ccc(Cl)cc3)n2)cc1 | 1 | 15* | -1 | 10 | -8 | 11
COc1ccccc1-n1cnc2c(c1=O)c1nc3ccccc3nc1n2-c1ccc(C)cc1 | -7 | -2 | 1 | 46 | 8 | 3
Cc1nc2sc3c(c2c(=O)o1)CCCC3 | 1 | -2 | 0 | -2 | 1 | -2
COc1ccc(/C=N/NC(=O)c2c(C)nnn2-c2nonc2N)cc1OC | 1 | 19* | 0 | -4 | -3 | -10
COc1ccc(CCNC(=O)C(=O)NCCC2CCCCN2S(=O)(=O)c2ccccc2)cc1 (configuration not stated) | 4 | 11* | 1 | 13 | 1 | 0
CCc1ccc(NC(=O)CSc2nc3n[nH]c(C)c3c(=N)n2-c2cccc(OC)c2)cc1 | 1 | 23* | 0 | 1 | -4 | -10
COc1ccc(C(=S)N2CCN(c3ccccc3Cl)CC2)cc1OC | 1 | -411 | 0 | 9 | 5 | 2
CCN(CC)c1ccc2cc(C(C)=O)c(=O)oc2c1 | -22 | -1 | 0 | -60 | 3 | 5

Screening data from PubChem BioAssay.
